The text below walks through data of ChEMBL document CHEMBL2040757, “New N-arylamino biquinoline derivatives: synthesis, antimicrobial, antituberculosis, and antimalarial evaluation” (Eur J Med Chem, 2012).

In general, MIC refers to the smallest concentration in the dilution series that meets the test's criterion for growth inhibition. A high value points to a need for much substance. As usually defined, the inhibition is the share of the control response that was lost under treatment. A low value points to a response near the control. One may read the IC50 as the concentration needed to halve the response being measured.

Converted amounts (≈) assume the structure as drawn.

The subject of assay [1] is Streptococcus pneumoniae. The assay is described as follows: Antibacterial activity against Streptococcus pneumoniae MTCC 1936 by broth microdilution method. Type of assay: functional. Put shortly: (§1)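 Broth microdilution per NCCLS, with serial dilutions in Mueller Hinton broth and DMSO as diluent. Tubes were incubated overnight at 37 °C. MIC was the lowest concentration giving no visible growth, with the control organism's MIC read to verify concentrations. Tubes without growth were subcultured overnight at 37 °C to judge bacteriostatic versus bactericidal action.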
(In broth dilution the organism is exposed to a series of concentrations in liquid medium.)

In assay [2] the test system is Clostridium tetani. The assay is described as follows: Antibacterial activity against Clostridium tetani MTCC 449 by broth microdilution method. Type of assay: functional.
Assay [3] deals with Candida albicans. In words: Antifungal activity against Candida albicans MTCC 227 by broth microdilution method. Type of assay: functional.
The test system of assay [4] is Aspergillus fumigatus. In words: Antifungal activity against Aspergillus fumigatus MTCC 3008 by broth microdilution method. Type of assay: functional.
For assay [5], the system named is Bacillus subtilis. In words: Antibacterial activity against Bacillus subtilis MTCC 441 by broth microdilution method. Type of assay: functional. Put shortly: as §1
Assay [6] deals with Vibrio cholerae. The assay is described as follows: Antibacterial activity against Vibrio cholerae MTCC 3906 by broth microdilution method. Type of assay: functional.
For assay [7], the system named is Mycobacterium tuberculosis. The assay is described as follows: Growth inhibition of Mycobacterium tuberculosis H37Rv at 6.25 ug/mL after 12 to 28 days relative to control. Type of assay: functional.
For assay [8], the system named is Plasmodium falciparum. In words: Antimalarial activity against trophozoite stage of chloroquine-sensitive Plasmodium falciparum 3D7 infected in human erythrocytes after 48 hrs. Type of assay: functional, organism-based. Particulars: 3D7, 48 h. Put shortly:
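Parasites were kept in continuous culture in A+ human erythrocytes in RPMI with 10% human serum. Sorbitol-synchronized trophozoites at 1–2% parasitaemia and 2.5% haematocrit were exposed to serial dilutions (maximum 1 mg/ml; 0.02% final DMSO) for 48 h at 37 °C. Growth inhibition was measured; chloroquine and quinine served as positive controls. IC50 came from duplicate experiments.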

In assay [9] the test system is Escherichia coli. In words: Antibacterial activity against Escherichia coli MTCC 443 by broth microdilution method. Type of assay: functional. Put shortly: as §1
The test system of assay [10] is Salmonella typhi. In words: Antibacterial activity against Salmonella typhi MTCC 98 by broth microdilution method. Type of assay: functional, Salmonella enterica subsp. enterica serovar Typhi. Particulars: Salmonella enterica.

In the case of `CC1(C)CC(=O)C2=C(C1)N(Nc1ccc(Br)cc1)C(N)=C(C#N)C2c1cc2cc(Cl)ccc2nc1Cl` (stereo not drawn), the MIC in assay [1] turned out to be 200 µg/mL (≈ 343 µM); in [2], 250 µg/mL (≈ 429 µM); in [3], 1000 µg/mL (≈ 1710 µM); in assay [4], 500 µg/mL (≈ 857 µM); in assay [5] it was 250 µg/mL (≈ 429 µM); in assay [6] it was 250 µg/mL (≈ 429 µM). Besides, the results for the MIC in [9] and in [10] were 100 µg/mL (≈ 171 µM) and 250 µg/mL (≈ 429 µM), respectively. Also, at 6.25 µg/mL the inhibition in assay [7] was 85%. The same compound showed an IC50 in assay [8] of 0.08 µg/mL (≈ 0.137 µM).
Regarding `Cc1ccc2nc(Cl)c(C3C(C#N)=C(N)N(Nc4ccc(Br)cc4)C4=C3C(=O)CC(C)(C)C4)cc2c1` (stereo not drawn), the minimal inhibitory concentration (MIC) in assay [1] was 250 µg/mL (≈ 444 µM); in assay [2], 250 µg/mL (≈ 444 µM); in assay [3], 250 µg/mL (≈ 444 µM); in [4], more than 1000 µg/mL; in [5], 200 µg/mL (≈ 355 µM); in [6], 250 µg/mL (≈ 444 µM). Also, the MIC in [9] and in assay [10] was 250 µg/mL (≈ 444 µM) throughout. Further, at 6.25 µg/mL the inhibition in assay [7] was 47%. In addition, the IC50 in assay [8] worked out at 0.012 µg/mL (≈ 0.0213 µM).
For `CCn1cc(C(=O)O)c(=O)c2cc(F)c(N3CCNCC3)cc21` [NORFLOXACIN], the MIC in assay [1] was 10 µg/mL (≈ 31.3 µM); in [2], 50 µg/mL (≈ 157 µM); in assay [5] it was 100 µg/mL (≈ 313 µM); in assay [6], 10 µg/mL (≈ 31.3 µM); in assay [9], 10 µg/mL (≈ 31.3 µM); in [10], 10 µg/mL (≈ 31.3 µM).
As for `O=C(O)c1cn(C2CC2)c2cc(N3CCNCC3)c(F)cc2c1=O` [CIPROFLOXACIN], the MIC was found to be 50 µg/mL (≈ 151 µM) in [1], 25 µg/mL (≈ 75.4 µM) in [6], 25 µg/mL (≈ 75.4 µM) in assay [9] and 25 µg/mL (≈ 75.4 µM) in assay [10].
In turn, `C=C[C@H]1CN2CC[C@H]1C[C@H]2[C@H](O)c1ccnc2ccc(OC)cc12` [QUININE] returned a concentration for half-maximal inhibition (IC50) in [8] of 0.268 µg/mL (≈ 0.826 µM).
Turning to `Cc1ccc(NN2C(N)=C(C#N)C(c3cc4ccccc4nc3Cl)C3=C2CC(C)(C)CC3=O)cc1` (stereo not drawn), the MIC is 500 µg/mL (≈ 1030 µM) in assay [1]; 250 µg/mL (≈ 517 µM) in assay [2]; 500 µg/mL (≈ 1030 µM) in [3]; 500 µg/mL (≈ 1030 µM) in assay [4]; 250 µg/mL (≈ 517 µM) in assay [5]; 250 µg/mL (≈ 517 µM) in assay [6]. Moreover, the MIC in [9] and in assay [10] was 200 µg/mL (≈ 413 µM) each time. The inhibition at 6.25 µg/mL in [7] was 8%. The compound also registered an IC50 in assay [8] of 0.005 µg/mL (≈ 0.0103 µM).
For the compound `CC1(C)CC(=O)C2=C(C1)N(Nc1ccccc1)C(N)=C(C#N)C2c1cc2cc(Cl)ccc2nc1Cl` (stereo not drawn), the MIC in [1], in [2], in assay [3], in [4], in assay [5] and in assay [6] was 1000 µg/mL (≈ 1980 µM) throughout. Also, the MIC in [9] was 200 µg/mL (≈ 396 µM); in [10], 250 µg/mL (≈ 496 µM). Moreover, the inhibition at 6.25 µg/mL in assay [7] stood at 5%. For the same compound, half-maximal inhibition in assay [8] (IC50) required 0.21 µg/mL (≈ 0.416 µM).
As for `CC1(C)CC(=O)C2=C(C1)N(Nc1ccc(Cl)cc1)C(N)=C(C#N)C2c1cc2ccccc2nc1Cl` (stereo not drawn), the MIC was found to be 500 µg/mL (≈ 991 µM) in assay [1]; 250 µg/mL (≈ 496 µM) in [2]; 250 µg/mL (≈ 496 µM) in [3]; 500 µg/mL (≈ 991 µM) in assay [4]; 500 µg/mL (≈ 991 µM) in assay [5]; 500 µg/mL (≈ 991 µM) in assay [6]. Moreover, the MIC is 200 µg/mL (≈ 396 µM) in assay [9] and 500 µg/mL (≈ 991 µM) in assay [10]. In assay [7], this compound showed an inhibition at 6.25 µg/mL of 22%. Moreover, in assay [8], the 50% inhibitory concentration (IC50) came to 0.42 µg/mL (≈ 0.833 µM).
For `CC1(C)CC(=O)C2=C(C1)N(Nc1ccccc1)C(N)=C(C#N)C2c1cc2ccccc2nc1Cl` (stereo not drawn), the minimum inhibitory concentration (MIC) in [1] was 200 µg/mL (≈ 426 µM); in assay [2], 250 µg/mL (≈ 532 µM); in assay [3], 500 µg/mL (≈ 1060 µM); in assay [4] it was more than 1000 µg/mL; in assay [5], 200 µg/mL (≈ 426 µM); in [6] it was 250 µg/mL (≈ 532 µM). Also, the MIC was determined as 200 µg/mL (≈ 426 µM) in assay [9] and 250 µg/mL (≈ 532 µM) in assay [10]. In addition, 6.25 µg/mL produced 8% inhibition in assay [7]. 0.015 µg/mL (≈ 0.0319 µM) corresponded to half-maximal inhibition in [8] (IC50).
For NYSTATIN, the MIC in assay [3] and in [4] was 100 µg/mL in each case.
As to `CC1(C)CC(=O)C2=C(C1)N(Nc1ccc(Br)cc1)C(N)=C(C#N)C2c1cc2ccccc2nc1Cl` (stereo not drawn), the MIC in assay [1] was 100 µg/mL (≈ 182 µM); in assay [2] it was 500 µg/mL (≈ 911 µM); in assay [3], more than 1000 µg/mL; in [4] it was more than 1000 µg/mL; in [5], 200 µg/mL (≈ 364 µM); in assay [6] it was 100 µg/mL (≈ 182 µM). Also, the MIC in assay [9] and in [10] was 250 µg/mL (≈ 455 µM) in each case. This compound also had an inhibition at 6.25 µg/mL in assay [7] of 33%. The same compound showed an IC50 in [8] of 0.54 µg/mL (≈ 0.984 µM).
